{"source": "ChEMBL document CHEMBL1121966", "about": "“(2R*,3S*)-1-[125I]Iodo-2,3-bis(4-hydroxyphenyl)pentane ([125I]iodonorhexestrol) and (2R*,3S*)-1-[77Br]Bromo-2,3-bis(4-hydroxyphenyl)pentane ([77Br]bromonorhexestrol), two gamma-emitting estrogens that show receptor-mediated uptake by target tissues in vivo” (1982)", "assay_type_in_all_cases": "functional", "key": {"[1]": {"assay": "Lung/blood distribution ratio was determined in immature female rats at 1 hr with unlabeled estradiol", "method_in_brief": "(§1)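 Immature (25-day, ca. 50 g) Sprague-Dawley female rats received an iv injection (jugular or tail vein) of HPLC-purified tracer in ethanol plus 0.9% NaCl/rat serum 1:1. Doses were 2 μCi [125I]iodo tracer (≤15 pmol), or 2 μCi [77Br]bromo tracer (≤1.25 pmol) with 2 μCi 16α-[125I]iodoestradiol. Animals were killed at 1 h; blood and tissues were weighed and γ-counted. Blocking: coinjected unlabeled estradiol, 9 μg (iodo) or 18 μg (bromo). Mean ± SD.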"}, "Rattus norvegicus [2]": {"organism": "Rattus norvegicus", "assay": "Percent injected dose per gram esophagus at 1 hr with unlabeled estradiol", "method_in_brief": "as §1"}, "[3]": {"assay": "Kidney/blood distribution ratio was determined in immature female rats at 3h", "method_in_brief": "(§2)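 Dual-label study in immature 25-day female Sprague-Dawley rats (ca. 50 g). Each received 2 μCi [77Br]bromo tracer (≤1.25 pmol/dose) and 2 μCi 16α-[125I]iodoestradiol (2 pmol/dose) by tail or jugular vein, in ethanol diluted with saline/rat serum 1:1. Rats were killed at 3 or 6 h; blood and 11 tissues were weighed and counted. Five rats per time point; mean ± SD.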"}, "Rattus norvegicus [4]": {"organism": "Rattus norvegicus", "assay": "Percent injected dose per gram Muscle at 1 hr with unlabeled estradiol", "method_in_brief": "as §1"}, "[5]": {"assay": "Ovary/blood distribution ratio was determined in immature female rats at 1 hr", "method_in_brief": "as §1"}, "Rattus norvegicus [6]": {"organism": "Rattus norvegicus", "assay": "Percent injected dose per gram lung at 1 hr with unlabeled estradiol", "method_in_brief": "(§3)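 Same iv biodistribution in immature female rats, killed at 1 h, with unlabeled estradiol coinjected to block receptor uptake: 9 μg with [125I]iodonorhexestrol (3 rats), 18 μg with the [77Br]bromonorhexestrol/16α-[125I]iodoestradiol pair (5 rats). Tissue and blood radioactivity were counted as % injected dose/g and tissue-to-blood ratio.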"}, "Rattus norvegicus [7]": {"organism": "Rattus norvegicus", "assay": "Percent injected dose per gram blood at 1 hr with unlabeled estradiol", "method_in_brief": "as §1"}, "[8]": {"assay": "Muscle/blood distribution ratio was determined in immature female rats at 3h", "method_in_brief": "as §2"}, "[9]": {"assay": "Kidney/blood distribution ratio was determined in immature female rats at 6 hr", "method_in_brief": "as §2"}, "[10]": {"assay": "Ovary/blood distribution ratio was determined in immature female rats at 6 hr", "method_in_brief": "as §2"}, "Rattus norvegicus [11]": {"organism": "Rattus norvegicus", "assay": "Percent injected dose per gram spleen at 6 hr", "method_in_brief": "(§4)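 Immature (25 day) female Sprague-Dawley rats (ca. 50 g) were dosed iv (jugular or tail vein) in ethanol plus 0.9% NaCl/rat serum (1:1). Doses were 2 μCi of [125I]iodonorhexestrol (≤15 pmol/dose), or 2 μCi each of [77Br]bromonorhexestrol (≤1.25 pmol/dose) and 16α-[125I]iodoestradiol (2 pmol/dose). Rats were killed at 1, 3 or 6 h; blood and tissues were weighed and γ-counted. Thyroid weight assumed 0.005 g/100 g body weight. Mean ± SD.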"}, "Rattus norvegicus [12]": {"organism": "Rattus norvegicus", "assay": "Percent injected dose per gram Muscle at 3h", "method_in_brief": "as §2"}, "[13]": {"assay": "Uptake ratio was measured with 16-alpha-[125I]-iodo-17-beta-estradiol in immature rats at 6 hr", "method_in_brief": "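Immature (25 day, ca. 50 g) female Sprague-Dawley rats received iv (jugular or tail vein) 2 μCi each of the 77Br ligand (≤1.25 pmol/dose) and 16α-[125I]iodoestradiol (2 pmol/dose), in ethanol plus 0.9% NaCl/rat serum 1:1. Rats were killed at 3 or 6 h, five per time point. Blood and tissues were weighed and counted. The 77Br/125I ratio was calculated per rat and averaged. Nontarget was the mean of esophagus, spleen, lung and muscle.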"}, "Rattus norvegicus [14]": {"organism": "Rattus norvegicus", "assay": "Solvolytic stability was measured relative to p-hydroxyphenethyl bromide", "method_in_brief": "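Solvolysis rates were measured in 40% ethanol-water at 50 °C, buffered to pH 7. Values are 1/k_rel = (k_compound/k_p-hydroxyphenylethyl bromide)^-1.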"}, "Rattus norvegicus [15]": {"organism": "Rattus norvegicus", "assay": "Percent injected dose per gram esophagus at 6 hr", "method_in_brief": "as §2"}, "Rattus norvegicus [16]": {"organism": "Rattus norvegicus", "assay": "Percent injected dose per gram lung at 3h", "method_in_brief": "as §4"}, "[17]": {"assay": "Uterus/blood distribution of compound was measured in immature female rats at 1 hr with unlabeled estradiol", "method_in_brief": "as §3"}, "[18]": {"assay": "Thyroid/blood distribution ratio was determined in immature female rats at 1 hr with unlabeled estradiol", "method_in_brief": "as §3"}, "[19]": {"assay": "Tissue/blood distribution ratio was measured in immature female rats at 6 hr", "method_in_brief": "as §4"}, "[20]": {"assay": "Thyroid/blood distribution ratio was determined in immature female rats at 1 hr", "method_in_brief": "as §4"}, "[21]": {"assay": "Ovary/blood distribution ratio was determined in immature female rats at 3h", "method_in_brief": "as §2"}, "[22]": {"assay": "Ovary/blood distribution ratio was determined in immature female rats at 1 hr with unlabeled estradiol", "method_in_brief": "as §1"}}, "note": "Values joined by “and” are separate entries in the source; they are usually repeats but may differ in a detail not shown here. Equal values may be shown once.", "data": [{"smiles": "CC[C@H](c1ccc(O)cc1)[C@@H](CBr)c1ccc(O)cc1", "values": [{"measurement": "Ratio", "setting": "[1]", "value": 0.82}, {"measurement": "Injected dose", "setting": "Rattus norvegicus [2]", "value": 0.56, "unit": "%"}, {"measurement": "Ratio", "setting": "[3]", "value": 0.76}, {"measurement": "Injected dose", "setting": "Rattus norvegicus [4]", "value": 0.3, "unit": "%"}, {"measurement": "Ratio", "setting": "[5]", "value": 1.98}, {"measurement": "Injected dose", "setting": "Rattus norvegicus [6]", "value": 0.8, "unit": "%"}, {"measurement": "Injected dose", "setting": "Rattus norvegicus [7]", "value": 0.98, "unit": "%"}, {"measurement": "Ratio", "setting": "[8]", "value": 0.29}, {"measurement": "Ratio", "setting": "[9]", "value": 0.89}, {"measurement": "Ratio", "setting": "[10]", "value": 1.41}, {"measurement": "Injected dose", "setting": "Rattus norvegicus [11]", "value": 0.69, "unit": "%"}, {"measurement": "Injected dose", "setting": "Rattus norvegicus [12]", "value": 0.37, "unit": "%"}, {"measurement": "Ratio", "setting": "[13]", "value": "0.58 and 0.33%"}, {"measurement": "1/krel", "setting": "Rattus norvegicus [14]", "value": 1.17}, {"measurement": "Injected dose", "setting": "Rattus norvegicus [15]", "value": 0.68, "unit": "%"}, {"measurement": "Injected dose", "setting": "Rattus norvegicus [16]", "value": 0.95, "unit": "%"}, {"measurement": "Ratio", "setting": "[17]", "value": 0.98}, {"measurement": "Ratio", "setting": "[18]", "value": 0.25}, {"measurement": "Ratio", "setting": "[19]", "value": 1}, {"measurement": "Ratio", "setting": "[20]", "value": 0.32}, {"measurement": "Ratio", "setting": "[21]", "value": 1.23}, {"measurement": "Ratio", "setting": "[22]", "value": 0.74}]}]}
